Where two headings read alike, the source gives them in different places.

Series [1] concerns microtubules (taxane binding site) in living HeLa cells. In words: Competition binding assay with PB-GABA-Taxol in living HeLa cells. The settings on record: read-out: cellular Ki; PB-GABA-Taxol 1.5 μM, verapamil 100 μM, 37 °C, 4% FBS, 3 h, 60K cells/well.
Series [2] has as its target cross-linked microtubules. The conditions noted are these: cited from earlier work; for Kd: read-out: biochemical Kd; for Ki: read-out: biochemical Ki.
A short description of series [3]: Cytotoxicity toward HeLa cells after 48 h by flow cytometry. Format: cell-based. The settings on record: human.
The subject of series [4] is microtubule network of HeLa cells. In words: Confocal microscopy of HeLa cells expressing mScarlet-α-Tubulin. Format: cell-based. The conditions noted are these: 1 h at 37 °C. In short, it runs like this:
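HeLa cells transiently transfected to express mScarlet-α-tubulin. Live cells were treated with microtubule modulators for 1 h at 37 °C, and microtubule-network phenotypes were imaged by confocal microscopy.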

For series [5], the system named is taxane binding site in living cells. The settings on record: read-out: Ki by confocal microscopy; cited from earlier work.
Series [6] deals with microtubules in living HeLa cells. In words: Allosteric modulator assay with PB-GABA-Taxol in living HeLa cells. Format: binding. The settings on record: allosteric modulator model; PB-GABA-Taxol 1.5 μM, verapamil 100 μM, 3 h, 37 °C.
The target in a further series is albumin. The conditions noted are these: read-out: Kd for albumin; cited from earlier work.
Series [7] has as its target purified GDP-bound microtubules. The conditions noted are these: cited from earlier work.

Take `CC(=O)O[C@H]1C(=O)[C@@]2(C)[C@H]([C@H](OC(=O)c3ccccc3)[C@]3(O)C[C@H](O)C(C)=C1C3(C)C)[C@]1(OC(C)=O)CO[C@@H]1C[C@@H]2O` [baccatin III]: in series [1], the Ki came to 17000 ± 3000 nM. In addition, the Kd in series [2] (ref 21) is 6700 ± 2000 nM.

On to `CO[C@H]1C(=O)[C@]2(C)[C@@H](OC)C[C@H]3OC[C@@]3(OC(C)=O)[C@H]2[C@H](OC(=O)c2ccccc2)[C@]2(O)C[C@H](OC(=O)[C@H](O)[C@@H](NC(=O)OC(C)(C)C)c3ccccc3)C(C)=C1C2(C)C` [cabazitaxel], for which the Ki in series [1] was 6 nM; in series [2] (ref 17) it was 7.4 ± 0.9 nM.

With `COc1cc2c(c(OC)c1OC)-c1ccc(OC)c(=O)cc1[C@@H](NC(C)=O)CC2` [colchicine], in series [3], the IC50 at 48 h is 20 ± 8 nM. Also, the fluorescent microtubule phenotype entry in series [4] is “disrupted the microtubule network”.

As to `CC(=O)O[C@@]12CO[C@@H]1C[C@H](O)[C@@]1(C)C(=O)[C@H](O)C3=C(C)[C@@H](OC(=O)[C@H](O)[C@@H](NC(=O)OC(C)(C)C)c4ccccc4)C[C@@](O)([C@@H](OC(=O)c4ccccc4)[C@H]21)C3(C)C` [docetaxel], the Ki in series [1] was 16 nM; in series [2] (cross-linked microtubules), 17 ± 6 nM. Besides, the equilibrium dissociation constant (Kd) in series [2] (ref 17) was 6.8 ± 0.2 nM; in series [2] (ref 65), 25 ± 0.4 nM.

As to `C/C(=C\c1csc(C)n1)[C@@H]1C[C@@H]2O[C@]2(C)CCC[C@H](C)[C@H](O)[C@@H](C)C(=O)C(C)(C)[C@@H](O)CC(=O)N1` [ixabepilone], the inhibition constant (Ki) was 10 nM in series [1] and 7.6 ± 1.6 nM in series [5].

Take `COc1cc2cc(c1Cl)N(C)C(=O)C[C@H](OC(=O)[C@H](C)N(C)C(C)=O)[C@]1(C)O[C@H]1[C@H](C)[C@@H]1C[C@@](O)(NC(=O)O1)[C@H](OC)/C=C/C=C(\C)C2` [maytansine]: the “cooperativity factor α” value in series [6] came to 0.21.

Turning to `CC(=O)O[C@H]1C(=O)[C@@]2(C)[C@H]([C@H](OC(=O)c3ccccc3)[C@]3(O)C[C@H](OC(=O)[C@H](O)[C@@H](NC(=O)c4ccccc4)c4ccccc4)C(C)=C1C3(C)C)[C@]1(OC(C)=O)CO[C@@H]1C[C@@H]2O` [paclitaxel], the inhibitory constant (Ki) in series [1] is 22 nM; in series [2] (cross-linked microtubules), 27 ± 11 nM; in series [2] (ref 21), 31 nM; in series [2] (ref 67), 19 nM. Further, in series [4], the fluorescent microtubule phenotype entry was “enhanced the formation of long microtubule fibers”. Also, the dissociation constant (Kd) was 70 ± 0.6 nM in series [2] (ref 65), 15 nM in series [2] (ref 66), 50 nM in series [2] (ref 68) and 120 nM at albumin.

As for `CC[C@]1(O)C[C@@H]2CN(CCc3c([nH]c4ccccc34)[C@@](C(=O)OC)(c3cc4c(cc3OC)N(C)[C@H]3[C@@](O)(C(=O)OC)[C@H](OC(C)=O)[C@]5(CC)C=CCN6CC[C@]43[C@@H]65)C2)C1` [vinblastine], in series [6], the “cooperativity factor α” value was determined as 0.18. The equilibrium dissociation constant (Kd) in series [7] was 190 to 1000 nM.

As usually defined, the Ki is a measure of affinity in units of concentration, obtained from inhibition or displacement. In general, Kd refers to a measure of binding affinity in units of concentration. As usually defined, the IC50 is the concentration needed to halve the response being measured.

Source of the values: article PMC9585582 (ACS Bio & Med Chem Au, 2022).
